Tests used:
DU-145 = test: Cytostatic activity against human DU145 cells after 5 days by SRB assay; assay type: functional; conditions: DU-145, 120 h
Method in brief: (§1)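 Cells seeded per line density, overnight at 37 °C; day-zero plate TCA-fixed. 5-fold serial dilutions added, 5-day incubation; TCA fixation, 0.057% SRB in 1% acetic acid 30 min, dye dissolved in 10 mM Tris pH 10.5, A500. Growth relative to day-zero and untreated; GIC50 from sigmoidal dose–response fit; mean of two independent experiments.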

A549 = test: Cytostatic activity against human A549 cells after 5 days by SRB assay; assay type: functional; conditions: A549, 120 h; method in brief: as §1
PC-3 = test: Cytostatic activity against human PC3 cells after 5 days by SRB assay; assay type: functional; conditions: PC-3, 120 h; method in brief: as §1
[1] = Cytostatic activity against human Hs578 cells after 5 days by SRB assay; assay type: functional; conditions: Hs578, 120 h; method in brief: as §1
NCI-H23 = test: Cytostatic activity against human NCI-H23 cells after 5 days by SRB assay; assay type: functional; conditions: NCI-H23, 120 h; method in brief: as §1
HL-60 = test: Cytotoxicity against human HL60 cells after 3 days by XTT assay; assay type: functional, cell-based; conditions: HL-60, 72 h
Method in brief: (§2)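 Suspension-grown cell lines, 3-day compound incubation; viability read by XTT metabolic assay; IC50 averaged from four independent experiments.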

MT4 = test: Cytostatic activity against human MT4 cells after 5 days by SRB assay; assay type: functional; conditions: MT4, 120 h
[2] = Cytotoxicity against human HeLaS3 cells after 3 days by XTT assay; assay type: functional, cell-based; conditions: HeLa S3, 72 h; method in brief: as §2
HCT-15 = test: Cytostatic activity against human HCT15 cells after 5 days by SRB assay; assay type: functional; conditions: HCT-15, 120 h; method in brief: as §1
CCRF-CEM = test: Cytotoxicity against human CCRF-CEM cells after 3 days by XTT assay; assay type: functional, cell-based; conditions: 72 h; method in brief: as §2
Adenosine kinase = Adenosine kinase (Homo sapiens, UniProt P55263); test: Inhibition of human ADK using [3H]-adenosine by scintillation counting
Sequence of Adenosine kinase (P55263 whole entry): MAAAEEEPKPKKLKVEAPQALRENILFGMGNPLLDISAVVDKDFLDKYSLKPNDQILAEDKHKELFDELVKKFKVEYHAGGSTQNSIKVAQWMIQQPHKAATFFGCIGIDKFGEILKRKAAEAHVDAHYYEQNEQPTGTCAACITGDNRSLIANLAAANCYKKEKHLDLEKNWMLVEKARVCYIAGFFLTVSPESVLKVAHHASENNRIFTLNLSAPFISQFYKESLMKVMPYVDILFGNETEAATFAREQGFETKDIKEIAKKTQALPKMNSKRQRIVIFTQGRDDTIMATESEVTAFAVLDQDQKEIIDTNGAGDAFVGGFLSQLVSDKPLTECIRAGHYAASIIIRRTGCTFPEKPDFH

HCT-116 = test: Cytostatic activity against human HCT116 cells after 5 days by SRB assay; assay type: functional; conditions: HCT-116, 120 h; method in brief: as §1
BT-549 = test: Cytostatic activity against human BT549 cells after 5 days by SRB assay; assay type: functional; conditions: BT-549, 120 h; method in brief: as §1
[3] = Inhibition of RNA polymerase 2 in human HeLaScribe nuclear extracts after 1 hr; conditions: read-out: IC50
Method in brief: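 HeLaScribe nuclear extract transcription with CMV(+) template DNA, 3 mM MgCl2, 400 μM CTP/GTP/UTP, 25 μM [33P]ATP. Inhibitor preincubated 5 min at 30 °C, then 1 h at 30 °C. Products run on 6% urea–polyacrylamide gel; full-length transcript quantified; IC50 is 50% product decrease.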

| SMILES | GI50 (DU-145) | GI50 (A549) | GI50 (PC-3) | GI50 [1] | GI50 (NCI-H23) | IC50 (HL-60) | GI50 (MT4) | IC50 [2] | GI50 (HCT-15) | IC50 (CCRF-CEM) | IC50 (Adenosine kinase) | GI50 (HCT-116) | GI50 (BT-549) | IC50 [3] |
| --- | --- | --- | --- | --- | --- | --- | --- | --- | --- | --- | --- | --- | --- | --- |
| COc1ccc(-c2cn([C@@H]3O[C@H](CO)[C@@H](O)[C@H]3O)c3ncnc(N)c23)cc1 | 152 nM | 701 nM | 1110 nM | 811 nM | 856 nM | > 10000 nM | 4300 nM | > 10000 nM | 544 nM | > 10000 nM | > 2000 nM | 633 nM |  |  |
| CSc1ccc(-c2cn([C@@H]3O[C@H](CO)[C@@H](O)[C@H]3O)c3ncnc(N)c23)cc1 | 1870 nM |  |  | 1970 nM | 390 nM | > 10000 nM | 4400 nM | > 10000 nM |  | > 10000 nM | > 10000 nM | 1290 nM |  |  |
| COc1cccc2c1C(=O)c1c(O)c3c(c(O)c1C2=O)C[C@@](O)(C(=O)CO)C[C@@H]3O[C@H]1C[C@H](N)[C@H](O)[C@H](C)O1 [DOXORUBICIN] |  | 16 nM | 21 nM | 6 nM | 5 nM |  |  |  |  |  |  | 11 nM | 10 nM |  |
| Nc1ncnc2c1c(-c1c[nH]cn1)cn2[C@@H]1O[C@H](CO)[C@@H](O)[C@H]1O |  |  | 2 nM | 2 nM | 2 nM | 130 nM | 28 nM | 70 nM |  | 70 nM | > 10000 nM | 3 nM |  |  |
| Nc1nc(Cl)nc2c1ncn2[C@@H]1O[C@H](CO)[C@@H](O)[C@@H]1F [CLOFARABINE] | 125 nM | 86 nM | 63 nM | 1240 nM | 40 nM |  | 51 nM |  | 180 nM |  |  | 106 nM | 65 nM |  |
| Nc1ncnc2c1c(-c1ccoc1)cn2[C@@H]1O[C@H](COP(=O)(O)OP(=O)(O)OP(=O)(O)O)[C@@H](O)[C@H]1O |  |  |  |  |  |  |  |  |  |  |  |  |  | > 400000 nM |
| Nc1ncnc2c1ccn2[C@@H]1O[C@H](CO)[C@@H](O)[C@H]1O [TUBERCIDIN] | 18 nM | 1 nM | 48 nM | 98 nM | 11 nM |  | 21 nM |  | 11 nM |  |  | 1 nM |  |  |
| C#Cc1cn([C@@H]2O[C@H](CO)[C@@H](O)[C@H]2O)c2ncnc(N)c12 |  |  | 11 nM | 1 nM | 1 nM | 90 nM | 1 nM | 20 nM |  | 10 nM | 200 nM | 2 nM |  |  |
| Nc1ncnc2c1ccn2[C@@H]1O[C@H](COP(=O)(O)OP(=O)(O)OP(=O)(O)O)[C@@H](O)[C@H]1O [TUBERCIDIN TRIPHOSPHATE] |  |  |  |  |  |  |  |  |  |  |  |  |  | 93000 nM |
| Nc1ncnc2c1c(-c1cc[nH]n1)cn2[C@@H]1O[C@H](CO)[C@@H](O)[C@H]1O |  |  | 15 nM | 8 nM | 35 nM | > 20000 nM | 18 nM | 690 nM |  | 130 nM | > 10000 nM | 18 nM |  |  |
| Nc1ncnc2c1c(-c1ccco1)cn2[C@@H]1O[C@H](CO)[C@@H](O)[C@H]1O | 19 nM | 35 nM | 4 nM | 17 nM | 294 nM | 11600 nM | 86 nM | 50 nM | 3 nM | 100 nM | > 2000 nM | 48 nM |  |  |

Source: ChEMBL document CHEMBL1811802, “Synthesis and significant cytostatic activity of 7-hetaryl-7-deazaadenosines” (J Med Chem, 2011)
